Data taken from ChEMBL document CHEMBL4033790, “Design and Synthesis of Novel Deuterated Ligands Functionally Selective for the γ-Aminobutyric Acid Type A Receptor (GABAAR) α6 Subtype with Improved Metabolic Stability and Enhanced Bioavailability” (J Med Chem, 2018).
Values after ≈ are worked out from the molar mass of the structure shown. Active and inactive are the calls of the source. The rule behind the calls is not given here.

Columns and labels:
[1] = Metabolic stability in human liver microsomes assessed as parent compound remaining at 10 uM after 60 mins by LC-MS analysis; format: ADME, microsome; conditions: read-out: Stability
Method in brief: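 The 60 min samples of the microsomal incubation (10 μM compound, human or mouse liver microsomes at 0.5 mg/mL, NADPH regenerating system, 37 °C) were analysed by LC-MS. Detection used SIM mode with dual ESI/APCI ionization, calibrated to the retention times and masses of the parent and its O-demethylated metabolites. Peak intensities were measured.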

HEK-293T = assay: Cytotoxicity against HEK293T cells assessed as reduction in cell viability up to 400 uM after 48 hrs by CellTiter-Glo assay; format: cell-based; conditions: human
Method in brief: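 HEK293T and HepG2 cells grown in high-glucose DMEM with non-essential amino acids, 10 mM HEPES, penicillin/streptomycin and 10% heat-inactivated FBS. Cells were harvested with trypsin and plated; compound was pin-transferred 3 h later. Incubation was 48 h, then CellTiter-Glo luminescence was read. Controls were DMSO (negative) and a cytotoxic aminoketone (positive). Quadruplicates, three independent runs, normalized to controls, nonlinear regression.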

[2] = Cmax in Wistar rat brain at 10 mg/kg, ip administered as single dose measured at 5 to 720 mins post dose by HPLC-MS/MS analysis; format: ADME, organism-based; design: dose 10 mg/kg, route intraperitoneal
Method in brief: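 Male Wistar rats (250-350 g) given a single 10 mg/kg i.p. dose of a 5 mg/ml suspension in 85% distilled water, 14% propylene glycol, 1% Tween 80. Three rats per time point (5, 20, 60, 180, 720 min). Blood and brain were collected after sacrifice. Drug was recovered by solid phase extraction and quantified by HPLC-MS/MS.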

[3] = Terminal elimination half-life in Wistar rat brain at 2 mg/kg administered as single dose via oral gavage by HPLC-MS/MS analysis; format: ADME, organism-based; conditions: read-out: beta t1/2 (converted)
Method in brief: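 Male Wistar rats (250–350 g) received a single 2 mg/kg dose, by oral gavage or IV, from nanoemulsion formulations. Three rats per time point were sampled for plasma and brain at 5, 30, 120, 480 and 1440 min. Compound levels were measured by HPLC-MS/MS after solid-phase extraction; oral bioavailability was derived from plasma AUCs for the two routes.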

Rattus norvegicus [4] = assay: Toxicity in Wistar rat assessed as total distance traveled at 10 mg/kg, ip administered for 45 mins measured for 5 min by elevated plus maze method (reference value: 6.71 +/- 0.56 meter); format: organism-based; conditions: in vivo
Rattus norvegicus [5] = assay: Toxicity in Wistar rat assessed as open arm entries at 10 mg/kg, ip administered for 45 mins measured for 5 min by elevated plus maze apparatus method (reference value: 23.07 +/- 5.47%); format: organism-based; conditions: in vivo
Rattus norvegicus [6] = assay: Toxicity in Wistar rat assessed as peripheral ring distance at 10 mg/kg, ip administered for 45 mins by cued water-maze method (reference value: 67.44 +/- 4.60%); format: organism-based; conditions: in vivo, 0.75 h
Rattus norvegicus [7] = assay: Hyperlocomotor activity in Wistar rat assessed as total distance travelled at 10 mg/kg, ip after 60 mins; format: ADME, organism-based; conditions: in vivo, 1 h
[8] = Oral bioavailability in Wistar rat plasma at 2 mg/kg administered as single dose via gavage by HPLC-MS/MS analysis; format: ADME, organism-based
Method in brief: (§1)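 Male Wistar rats (250-350 g) received a single 2 mg/kg dose, nanoemulsion formulation, by oral gavage or IV. Three rats per time point (5, 30, 120, 480, 1440 min); plasma and brain collected. Compound extracted by solid-phase extraction and quantified by HPLC-MS/MS. Absolute oral bioavailability was calculated from plasma AUC after the two routes.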

Brain [9] = assay: Oral bioavailability in Wistar rat brain at 2 mg/kg administered as single dose via gavage by HPLC-MS/MS analysis; format: ADME, organism-based; conditions: in vivo; method in brief: as §1
Brain [10] = assay: Fraction unbound in Wistar rat brain at 10 mg/kg, ip administered as single dose measured at 5 to 720 mins post dose by HPLC-MS/MS analysis; format: ADME, organism-based; conditions: in vivo
Method in brief: (§2)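 Free fraction in rat plasma and brain tissue was measured in vitro by rapid equilibrium dialysis. Exposure came from male Wistar rats (250-350 g) given a single 10 mg/kg IP dose, as a 5 mg/ml suspension in 85% water, 14% propylene glycol and 1% Tween 80. Three rats per time point (5–720 min); brain analysed by HPLC-MS/MS after solid-phase extraction.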

Brain [11] = assay: Unbound AUC in Wistar rat brain at 10 mg/kg, ip administered as single dose measured at 5 to 720 mins post dose by HPLC-MS/MS analysis; format: ADME, organism-based; conditions: in vivo; method in brief: as §2
Mus musculus = assay: Neurotoxicity in Swiss Webster mouse assessed as induction of motor impairment at 55 mg/kg administered via oral gavage measured after 10 to 60 mins by rotarod method; format: toxicity, organism-based; conditions: in vivo
[12] = Aqueous solubility of the compound in DI water at pH 7 after 2 hrs by LC-MS analysis; format: physicochemical; conditions: buffer, pH 7, 2 h
Method in brief: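 10 mg compound dissolved in 2 mL DMAC; 10 μL of this added to 2 mL DI water (pH 7, sonicated) or 2 mL 0.01 M aq HCl (pH 2), held 2 h at 37 °C. Filtered through 0.45 micron filter, then quantified by LC-MS in SIM mode against calibration curves of standards in DMAC (n = 5); n=3.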

[13] = target: GABA A receptor alpha-4/beta-3/gamma-2 (Homo sapiens) (UniProt P18507+P28472+P48169); assay: Positive allosteric modulation of GABA-A receptor alpha4beta3gamma2 (unknown origin) expressed in Xenopus laevis oocytes assessed as potentiation of EC3 GABA induced currents up to 1 uM at -60 mV holding potential by electrophysiological method relative to GABA; format: cell-based
Method in brief: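 Stage 5–6 defolliculated Xenopus oocytes were injected with 2.5 ng total mRNA per oocyte: α1, α2, α3 or α5 with β3 and γ2 at 1:1:5, and α4 or α6 with β3 and γ2 at 3:1:5. Oocytes were kept ≥36 h at 18 °C in NDE medium before recording. Compounds were co-applied with GABA titrated to EC3-5 for each oocyte. Curves were fitted with the Hill equation; mean ± SEM from ≥3 oocytes across two batches.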

Rattus norvegicus [14] = organism: Rattus norvegicus; assay: Displacement of [3H]-flunitrazepam from rat brain GABA-A receptor benzodiazepine site […] at 10 uM after 60 to 90 mins by scintillation counting
[15] = target: 5-hydroxytryptamine receptor 7 (Homo sapiens) (UniProt P34969); assay: Displacement of [3H]-LSD from human recombinant 5HT7 receptor expressed in HEK293 cells at 10 uM after 60 to 90 mins by scintillation counting; format: cell-based
[16] = target: Mu-type opioid receptor (Homo sapiens) (UniProt P35372); assay: Displacement of [3H]-DAMGO from human recombinant MOR expressed in HEK293 cells at 10 uM after 60 to 90 mins by scintillation counting; format: cell-based
[17] = target: D(1B) dopamine receptor (Homo sapiens) (UniProt P21918); assay: Displacement of [3H]-[…] from human recombinant dopamine D5 receptor expressed in HEK293 cells at 10 uM after 60 to 90 mins by scintillation counting; format: cell-based
Method in brief: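 Primary single-concentration radioligand displacement screen run by the NIMH Psychoactive Drug Screening Program across a 46-target panel that includes hERG. The read-out is percent inhibition of specific radioligand binding. Any compound displacing more than 50% of radioligand went on to secondary binding assays to determine Ki.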

Sequence of Mu-type opioid receptor (Homo sapiens) (P35372 whole entry): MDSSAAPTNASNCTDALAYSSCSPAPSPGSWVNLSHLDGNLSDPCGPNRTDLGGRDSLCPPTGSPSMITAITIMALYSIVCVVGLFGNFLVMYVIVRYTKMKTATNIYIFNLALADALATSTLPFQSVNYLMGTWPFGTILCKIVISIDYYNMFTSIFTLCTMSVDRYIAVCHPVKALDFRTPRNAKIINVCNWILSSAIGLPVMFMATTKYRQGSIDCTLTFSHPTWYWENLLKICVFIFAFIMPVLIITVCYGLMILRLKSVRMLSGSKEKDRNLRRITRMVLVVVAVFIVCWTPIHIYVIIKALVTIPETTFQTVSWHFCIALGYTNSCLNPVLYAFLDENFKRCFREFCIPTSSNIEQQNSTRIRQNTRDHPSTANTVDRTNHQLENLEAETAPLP
Sequence of 5-hydroxytryptamine receptor 7 (Homo sapiens) (P34969 whole entry): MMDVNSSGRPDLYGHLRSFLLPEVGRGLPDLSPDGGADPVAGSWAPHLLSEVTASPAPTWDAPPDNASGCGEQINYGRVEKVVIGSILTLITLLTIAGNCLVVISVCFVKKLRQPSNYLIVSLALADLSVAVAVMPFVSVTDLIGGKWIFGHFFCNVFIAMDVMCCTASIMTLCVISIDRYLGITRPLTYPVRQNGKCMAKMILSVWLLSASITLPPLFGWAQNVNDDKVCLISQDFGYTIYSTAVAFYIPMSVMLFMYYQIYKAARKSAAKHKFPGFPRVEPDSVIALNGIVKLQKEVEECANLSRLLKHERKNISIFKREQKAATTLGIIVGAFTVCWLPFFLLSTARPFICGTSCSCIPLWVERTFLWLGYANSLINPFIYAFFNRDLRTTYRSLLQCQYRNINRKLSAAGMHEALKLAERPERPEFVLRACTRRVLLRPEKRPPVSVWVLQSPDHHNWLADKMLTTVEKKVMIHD
Sequence of D(1B) dopamine receptor (Homo sapiens) (P21918 whole entry): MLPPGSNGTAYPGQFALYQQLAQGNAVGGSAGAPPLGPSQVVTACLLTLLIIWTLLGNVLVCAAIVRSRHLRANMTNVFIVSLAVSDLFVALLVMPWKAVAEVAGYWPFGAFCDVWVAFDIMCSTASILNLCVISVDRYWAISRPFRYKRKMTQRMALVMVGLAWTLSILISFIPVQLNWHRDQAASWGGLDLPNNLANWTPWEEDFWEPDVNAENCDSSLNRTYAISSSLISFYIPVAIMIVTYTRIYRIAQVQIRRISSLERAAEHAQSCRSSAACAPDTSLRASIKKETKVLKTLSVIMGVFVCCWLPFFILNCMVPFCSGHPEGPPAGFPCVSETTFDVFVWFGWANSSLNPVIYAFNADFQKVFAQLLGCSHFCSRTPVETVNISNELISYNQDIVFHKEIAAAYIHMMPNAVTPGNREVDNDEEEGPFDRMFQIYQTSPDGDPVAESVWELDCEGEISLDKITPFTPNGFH

With `[2H]C([2H])([2H])Oc1ccc(-n2nc3c4ccc(OC)cc4[nH]cc-3c2=O)cc1` the remaining at 1 h, 10 µM [1] was 91.7%, the Activity (HEK-293T) was “Non-Toxic” and the Cmax [2] was 587 ng/g. It also gave a half-life [3] of 252 min, an Activity (Rattus norvegicus [4]) of 5.84 m and an Activity (Rattus norvegicus [5]) of 22.36%. The Activity (Rattus norvegicus [6]) was 67.2%, the Activity (Rattus norvegicus [7]) was “Toxic” and the bioavailability [8] was 100%. The F (Brain [9]) was 89.5%, the Fu (Brain [10]) was 0.194 and the fAUC (Brain [11]) was 651.72 ng·h/g. For the same compound, the Activity (Mus musculus) was “Non-Toxic”.

In the case of `COc1ccc(-n2nc3c4ccc(OC)cc4[nH]cc-3c2=O)cc1`, the remaining at 1 h, 10 µM [1] is reported as 86.1%, the solubility [12] is reported as 24.3 µM (≈ 7.81 µg/mL) and the Activity [13] is reported as < 0%. For the same compound, the inhibition (Rattus norvegicus [14]) was “Active”, the inhibition [15] was “Active” and the inhibition [16] was “Active”. For the same compound, the inhibition [17] was “Active”, the Cmax [2] was 352 ng/g and the half-life [3] was 763 min. It also gave a bioavailability [8] of 66.9% and an F (Brain [9]) of 82.6%.
